Source: PubChem BioAssay (several laboratories)
CHT inh: inhibitors of human choline transporter CHT | CHT-expressing cells, membrane potential dye, choline response; stronger effect = lower value | B-score at 10 µM | hit rate 0.86% among 310,000 | AID 488975, 2010;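 active = B-score over 3 SD under the library average, and starting fluorescence ratio not unusually high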;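 also: choline stimulus applied at its EC90 after an EC20 pre-addition; B-score computed on integrated fluorescence ratio after choline addition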
CHT allo act: CHT positive allosteric modulators, primary screen, cell-based, membrane potential dye, choline EC20; CHT-expressing cells; stronger effect = higher value; LV-AA mutant CHT in HEK293 cells; B-score at 10 µM; hit rate 0.49% among 310,000;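 active = initial fluorescence not abnormally high and integrated response B-score, plate-corrected, over 3 SD above library mean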
HSF1 inhib: HSF1 inhibitors in luciferase reporter cells, primary screen, cell-based, NIH3T3, luminescence; NIH3T3-HGL HSE-luciferase, MG132-induced, luminescence 8 h; stronger effect = lower value; activity change, negative = inhibition, % at 7.5 µM (by protocol); hit rate 0.77% among 300,000; AID 2098, 2009;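 active = more than half of replicate wells show activity change below -50%, luminescence cut by over half; inconclusive = some wells, but at most half, below -50%; inactive = no replicate well below -50%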;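 also: luciferase reports HSF-1 transcriptional activity via heat shock element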
Lipid droplet: inhibitors of hepatocyte lipid droplet formation, primary screen, imaging, high-throughput imaging, BODIPY stain. inhibition, % at 6.5 µM. AML12 mouse hepatocytes, oleate lipid droplets. hit rate 0.4% among 240,000;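 active = lipid droplet intensity inhibited by at least 50%, with more than 500 cells counted; inconclusive = wells with under 300 cells, treated as cytotoxic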
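Assay system: AML12 mouse liver cells | Compound: 6.5 µM single-point dosing | Schedule: Overnight exposure | Technique: Fluorescence imaging, 20x objective, two fields per well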
PHOSPHO1 inh: PubChem AID 1565 | recombinant PHOSPHO1, absorbance phosphatase assay | inhibition, % at 13.3 µM | hit rate 1.1% among 290,000; in the data active = inhibition above about 60%
Target sequence (Q8TCT1 whole entry, looked up): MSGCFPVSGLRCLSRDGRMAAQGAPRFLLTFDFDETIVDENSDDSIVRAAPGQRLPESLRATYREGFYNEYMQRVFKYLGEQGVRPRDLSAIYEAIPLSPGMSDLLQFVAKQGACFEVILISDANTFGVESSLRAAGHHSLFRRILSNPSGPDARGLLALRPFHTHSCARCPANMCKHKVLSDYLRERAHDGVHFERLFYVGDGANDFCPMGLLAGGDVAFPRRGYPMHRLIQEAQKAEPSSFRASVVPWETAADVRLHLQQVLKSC
HSF-1 act: HSF-1 activators, primary screen, NIH3T3-HGL cells, MG132 stress, luminescence, single point | NIH3T3-HGL HSF-1 luciferase reporter, 8 h; 100% = twice DMSO control signal | activation, % at 9 µM | hit rate 1.7% among 300,000;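 active = mean replicate activation of at least 50% with a set share of replicates each reaching 50%; inconclusive = only one of those two conditions met; inactive = mean below 50% and too few replicates reaching it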
CHT activ conf: CHT activators, confirmation, cell-based, membrane potential dye, duplicate; CHT-expressing cells, membrane potential dye fluorescence (FDSS); % of choline EC20–EC90 response window; HEK293 expressing CHT LV-AA mutant; choline added at its EC20; activation, % at 10 µM; shares compounds with CHT allo act; hit rate 91% among 2,500;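 active = primary screen active, with duplicate mean activation above negative control mean plus 3 SD, cut at about 11% in these data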
HEK293 MP dye: membrane potential response in parental HEK293 cells, counter-screen for CHT activator project, cell-based, membrane potential dye. hit rate 62% among 2,500. membrane potential dye fluorescence (FDSS); measured after EC20 choline addition. ratio readout change at 10 µM, hits read low. shares compounds with CHT allo act;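 active = duplicate-averaged ratio beyond 3 SD from buffer wells, up or down, though filed actives are nearly all decreases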
Numbers stand for hits; 0 = inactive; ? = inconclusive; - = no result given. An excerpt weighted towards active compounds, which were near 4.9% of everything screened.

SMILES | CHT inh | CHT allo act | HSF1 inhib | Lipid droplet | PHOSPHO1 inh | HSF-1 act | CHT activ conf | HEK293 MP dye
COC(=O)Cn1nc(-c2ccc(C)c(S(=O)(=O)N(C)C)c2)c2ccccc2c1=O | 0 | 0 | 0 | - | 0 | 0 | - | -
COc1cc2c(cc1NC(=O)Nc1ccc(C)cc1)oc1ccccc12 | 0 | 0 | 0 | 0 | 0 | 0 | - | -
c1cn2c(NC3CCCCC3)c(-c3ccc(SC4CCCCC4)cc3)nc2cn1 | 0 | 0 | 0 | - | - | 0 | - | -
COc1ccc(/C=C2\Oc3cc(OCC(N)=O)ccc3C2=O)cc1OC | 0 | 6.2 | 0 | 0 | 0 | 0 | 46 | -37
FC(F)(F)COc1cc(-c2nnc(SCc3ccccc3)n2Cc2ccco2)cc(OCC(F)(F)F)n1 | 0 | 9.2 | 0 | 0 | 0 | 0 | 24 | 0
Cc1nc2cc(NC(=O)N3CCCC3)ccc2n1C | 0 | 6.5 | 0 | 0 | 0 | 0 | 26 | -39
Cc1c(NS(=O)(=O)c2ccc(Br)s2)c(=O)n(-c2ccccc2)n1C | 0 | 0 | 0 | 0 | 0 | 0 | - | -
COc1ccc(C2C=C(c3cccs3)Nc3nc(CCCO)nn32)cc1 (configuration not stated) | 0 | 0 | - | - | 0 | - | - | -
Cc1ccc(NC(=O)COC(=O)Cn2cnc3ccccc32)c([N+](=O)[O-])c1 | 0 | 0 | 0 | 0 | 0 | 0 | - | -
COc1ccccc1N1CCN(C2=Nc3cccc4cccc2c34)CC1 | 0 | 0 | 0 | 0 | 0 | 0 | 39 | -58
Cc1ccc(S(=O)(=O)NCc2csc(-c3cccs3)n2)cc1 | 0 | 0 | 0 | 0 | 0 | 0 | - | -
O=C(C#Cc1ccccc1)Nc1ccc(F)cc1 | 0 | 0 | 0 | 0 | - | 0 | - | -
Cc1nnc(C)c2c(C)n(-c3ccc4ncccc4c3)c(C)c12 | 0 | 0 | 0 | 0 | 0 | 0 | 41.4 | -46.1
COc1ccc(-c2c3c(=O)n(C)c(=O)n(C)c3cn2C2CCCCC2)cc1 | 0 | 6.85 | 0 | 0 | 0 | 0 | 23.2 | 0
Nc1nc(CSc2nnnn2-c2ccccc2)nc(N2CCCc3ccccc32)n1 | 0 | 0 | - | 0 | 0 | - | - | -
CCCCn1c(N)c(N(CCC(C)C)C(=O)C2CCCN(C(=O)c3ccc(Cl)cc3)C2)c(=O)[nH]c1=O (configuration not stated) | 0 | 8.8 | 0 | - | - | 0 | 12 | 0
CC12CC(NC(=O)N1c1ccc(C(=O)N3CCN(c4ccc(F)cc4)CC3)cc1)c1ccccc1O2 (configuration not stated) | 0 | 0 | 0 | - | 0 | 0 | - | -
COc1ccc(C2=NC(C)(C)Cc3cc(OC)c(OC)cc32)cc1 | 0 | 8.3 | 0 | - | - | 0 | 67 | -84
Cc1c(C)n(Cc2ccccc2)c2ncnc(NCCCN(C)C)c12 | 0 | 0 | 0 | 0 | 0 | 0 | 26 | -39
COc1ccccc1NS(=O)(=O)c1cc(N2Cc3ccccc3C2=N)ccc1N1CCOCC1 | 0 | 0 | 0 | 0 | 0 | 0 | 37 | -45
COc1ccc(OC)c(S(=O)(=O)Nc2cc3c(cc2N2CCCC2)n(C)c(=O)c(=O)n3C)c1 | 0 | 7.23 | 0 | 0 | 0 | 0 | 53.0 | -59.8
O=[N+]([O-])c1cccc(-c2ncc3ccccn23)c1 | 0 | 0 | 0 | 0 | 0 | 0 | - | -
Cn1c(=O)oc2cc(S(=O)(=O)Nc3ccccc3)ccc21 | 0 | 0 | 0 | 0 | 0 | 0 | - | -
CN(C)C(/C=C/Nc1ccc(Br)cc1)=C(C#N)C#N | 0 | 7.3 | 0 | 0 | 0 | 0 | 20 | -50
CCC(=O)N1CCc2cc(S(=O)(=O)NCCC(=O)Nc3cc(C)cc(C)c3)ccc21 | 0 | 0 | 0 | - | 0 | 0 | - | -
SMILES | CHT inh | CHT allo act | HSF1 inhib | Lipid droplet | PHOSPHO1 inh | HSF-1 act | CHT activ conf | HEK293 MP dye
Cc1ccc(C(=O)NC(NCc2ccccc2)C(Cl)(Cl)Cl)cc1 (configuration not stated) | 0 | 0 | 0 | 0 | 0 | 0 | - | -
CC1CCCCC1NC(=O)C1CCN(S(=O)(=O)c2ccc(-n3cnnn3)cc2)CC1 (configuration not stated) | 0 | 0 | 0 | 0 | 0 | 0 | - | -
CCCCNC(=O)COCc1cc(-c2ccc3c(c2)OCO3)on1 | 0 | 10 | 0 | - | 0 | 0 | 29 | 0
Cc1cc(C)cc(-n2c(C)c3c(C)nnc(C)c3c2C)c1 | 0 | 0 | 0 | 0 | 0 | 0 | 43.0 | -27.6
COC(=O)c1ccc(C)c(NS(=O)(=O)c2ccc(OC)cc2)c1 | 0 | 8.12 | 0 | ? | 0 | 0 | 47.6 | 0
CCC1CCc2sc(C(=O)NCC(c3ccc(OC)cc3)N3CCCC3)cc2C1 (configuration not stated) | 0 | 0 | 0 | - | - | 0 | 22 | 0
Nn1cnnc1N/N=C/c1ccccc1C(F)(F)F | 0 | 0 | 0 | - | - | ? | - | -
CN(C)C(CN=C1NS(=O)(=O)c2ccccc21)c1ccco1 (configuration not stated) | 0 | 0 | 0 | 0 | 0 | 0 | - | -
COc1ccc(C2=NCCc3cc(OC)c(OC)cc32)cc1 | 0 | 7.5 | 0 | 0 | 0 | 0 | 27 | -92
CCN(CC)c1nc(N2CCN(C)CC2)nc2ccccc12 | 0 | 0 | 0 | 0 | 0 | 0 | 60.1 | -57.6
CNS(=O)(=O)c1cnccc1N1CCN(c2cccc(C(F)(F)F)c2)CC1 | 0 | 0 | 0 | - | 0 | 0 | - | -
O=C(O)CCNC(=O)c1ccc(NC(=O)C(c2ccccc2)c2ccccc2)cc1 | 0 | 0 | 0 | - | - | 0 | - | -
O=C(Nc1nc2ccccc2n1CCN1CCCCC1)c1ccco1 | 0 | 8.1 | 0 | - | 0 | 0 | 29 | -41
C/C=C1\COC(C(=O)NCCN2CCCC2)(C(F)(F)F)C=C1C=C1CCCCC1 (configuration not stated) | 0 | 0 | 0 | - | - | 0 | - | -
CC(C)CCc1noc(CN2CCC(CCN3CCCC3=O)CC2)n1 | 0 | 0 | 0 | 0 | 0 | 0 | - | -
COc1c(N2CCNC(C)C2)c(F)cc2c(=O)c(C(=O)O)cn(C3CC3)c12 (configuration not stated) | 0 | 6.7 | 0 | - | - | 0 | 36 | -45
CN1CCN(CCCN2c3ccccc3Sc3ccc(S(=O)(=O)N(C)C)cc32)CC1 | 0 | 0 | - | - | - | - | 16 | -30
Cc1[nH]ccc2c1[nH]c1cc(=O)ccc12 | 0 | 0 | 0 | 0 | 0 | 0 | 50 | -49
Cn1c(=O)c(=O)n(C)c2cc(N3CCOCC3)c(NS(=O)(=O)c3ccc(Br)cc3)cc21 | 0 | 7.07 | 0 | 0 | 0 | 0 | 52.7 | -43.2
Cc1nc2c(C)cccc2c2c1CCN2c1ccccc1F | 0 | 0 | 0 | 0 | 0 | 0 | 47 | -54
